# Assays:
# [1] = target: Adrenergic receptor alpha-2 (Rattus norvegicus) (UniProt P22086+P19328+P22909); assay: Ratio for binding affinity towards alpha-2 adrenoceptor to PNMT; assay type: protein assay
# Method in brief: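 Ratio of α2-adrenoceptor Ki (rat cortex, [3H]clonidine binding) to PNMT Ki (bovine adrenal enzyme, radiochemical assay with phenylethanolamine substrate).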
# [2] = target: T1, Adrenergic receptor alpha-2 (Rattus norvegicus, UniProt P22086+P19328+P22909); assay: Compound was tested in vitro for its affinity towards rat Alpha-2 adrenergic receptor; assay type: protein assay
# T1 sequence (P22086 whole entry): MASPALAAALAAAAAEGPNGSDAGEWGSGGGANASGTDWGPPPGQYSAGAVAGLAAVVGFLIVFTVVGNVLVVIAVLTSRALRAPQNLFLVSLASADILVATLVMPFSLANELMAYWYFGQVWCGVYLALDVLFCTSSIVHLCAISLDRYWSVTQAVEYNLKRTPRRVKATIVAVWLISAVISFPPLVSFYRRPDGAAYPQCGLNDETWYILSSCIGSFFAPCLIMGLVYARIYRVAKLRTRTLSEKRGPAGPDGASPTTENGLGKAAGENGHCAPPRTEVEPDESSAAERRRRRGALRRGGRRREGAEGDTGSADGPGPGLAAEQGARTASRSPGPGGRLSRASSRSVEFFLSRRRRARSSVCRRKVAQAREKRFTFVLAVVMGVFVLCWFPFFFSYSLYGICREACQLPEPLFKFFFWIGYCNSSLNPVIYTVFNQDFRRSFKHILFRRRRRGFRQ
# T1 sequence (P19328 whole entry): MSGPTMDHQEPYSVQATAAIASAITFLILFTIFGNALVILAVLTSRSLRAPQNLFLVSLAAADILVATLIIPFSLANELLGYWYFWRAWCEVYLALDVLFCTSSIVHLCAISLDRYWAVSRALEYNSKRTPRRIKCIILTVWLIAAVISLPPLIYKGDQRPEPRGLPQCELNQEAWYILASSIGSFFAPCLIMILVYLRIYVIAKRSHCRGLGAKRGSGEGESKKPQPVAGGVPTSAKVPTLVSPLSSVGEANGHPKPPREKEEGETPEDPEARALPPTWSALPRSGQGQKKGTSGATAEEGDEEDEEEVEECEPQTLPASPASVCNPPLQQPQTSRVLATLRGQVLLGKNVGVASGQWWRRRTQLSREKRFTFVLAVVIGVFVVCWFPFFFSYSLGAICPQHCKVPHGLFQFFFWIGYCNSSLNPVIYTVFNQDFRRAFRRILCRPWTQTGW
# T1 sequence (P22909 whole entry): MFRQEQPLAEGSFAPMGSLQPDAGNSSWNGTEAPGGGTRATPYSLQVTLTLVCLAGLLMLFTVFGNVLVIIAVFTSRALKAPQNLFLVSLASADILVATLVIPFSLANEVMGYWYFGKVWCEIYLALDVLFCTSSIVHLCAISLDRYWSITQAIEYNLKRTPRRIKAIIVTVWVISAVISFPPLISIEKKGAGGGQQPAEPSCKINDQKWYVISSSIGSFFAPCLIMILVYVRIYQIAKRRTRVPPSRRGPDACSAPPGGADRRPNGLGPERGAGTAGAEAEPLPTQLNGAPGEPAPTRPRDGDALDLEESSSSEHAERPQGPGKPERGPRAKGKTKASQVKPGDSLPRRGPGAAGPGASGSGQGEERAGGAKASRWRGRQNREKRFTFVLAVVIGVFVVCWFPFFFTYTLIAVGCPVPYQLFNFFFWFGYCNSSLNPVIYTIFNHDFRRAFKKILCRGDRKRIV
# Method in brief: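 Membranes from male Sprague-Dawley rat cortex, homogenized in ice-cold 50 mM Tris/HCl pH 7.7 and washed by three 50000g spins. Incubated with [3H]clonidine (final 2.0 nM) and varied inhibitor concentrations, 25 °C for 30 min, then vacuum-filtered on GF/B and counted. Nonspecific binding with 2 μM phentolamine. IC50 by log-probit, converted to Ki = IC50/(1+[clonidine]/KD).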
# [3] = target: T2, Phenylethanolamine N-methyltransferase (Bos taurus, UniProt P10938); assay: Affinity for bovine Phenylethanolamine N-Methyltransferase
# T2 sequence (P10938 whole entry): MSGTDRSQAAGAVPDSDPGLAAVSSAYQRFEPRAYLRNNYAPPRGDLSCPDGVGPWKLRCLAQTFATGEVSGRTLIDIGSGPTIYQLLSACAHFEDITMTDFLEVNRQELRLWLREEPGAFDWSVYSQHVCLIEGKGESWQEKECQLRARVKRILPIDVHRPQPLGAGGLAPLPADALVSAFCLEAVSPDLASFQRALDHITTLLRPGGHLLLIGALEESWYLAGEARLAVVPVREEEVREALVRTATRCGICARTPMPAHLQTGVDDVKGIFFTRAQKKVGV
# [4] = target: T2, Phenylethanolamine N-methyltransferase; assay: Affinity for bovine Phenylethanolamine N-Methyltransferase (PNMT)
SMILES,Ratio [1],Ki [2],Ki [3],Ki [4]
O=S(=O)(Nc1ccc(Cl)cc1)c1ccc2c(c1)CNC(CF)C2 (centres undefined),220,160000 nM,740 nM,–
FC(F)(F)C1Cc2ccc(Br)cc2CN1 (centres undefined),1900,–,–,–
CS(=O)(=O)c1ccc2c(c1)CNC(C(F)(F)F)C2 (centres undefined),110,–,–,–
FCC1Cc2ccc(Br)cc2CN1 (centres undefined),10,6400 nM,–,640 nM
NS(=O)(=O)c1ccc2c(c1)CNC(CF)C2 (centres undefined),1000,680000 nM,660 nM,–
FCC1Cc2ccc(N=C=S)cc2CN1 (centres undefined),39,22000 nM,–,570 nM
CS(=O)(=O)c1ccc2c(c1)CNC(CF)C2 (centres undefined),140,230000 nM,1600 nM,–
N#Cc1ccc2c(c1)CNC(CF)C2 (centres undefined),420,460000 nM,1100 nM,–
Clc1ccc2c(c1Cl)CNCC2,0.095,–,–,–
CS(=O)(=O)c1ccc2c(c1)CNC(CO)C2 (centres undefined),1000,–,–,–
O=[N+]([O-])c1ccc2c(c1)CNC(CF)C2 (centres undefined),140,76000 nM,540 nM,–
OCC1Cc2ccccc2CN1 (centres undefined),6,–,–,–
COc1ccc2c3c([nH]c2c1)C=NCC3,4.4,–,–,–
[N-]=[N+]=Nc1ccc2c(c1)CNC(CF)C2 (centres undefined),28,47000 nM,–,1700 nM
COCC1Cc2ccccc2CN1 (centres undefined),0.3,–,–,–
FCC1Cc2ccc(C(F)(F)F)cc2CN1 (centres undefined),130,41000 nM,–,320 nM
CCC1Cc2ccccc2CN1 (centres undefined),0.028,–,–,–
FCC1Cc2ccc(I)cc2CN1 (centres undefined),34,7100 nM,210 nM,–
FCC1Cc2ccccc2CN1 (centres undefined),2.5,3800 nM,–,1500 nM
CNS(=O)(=O)c1ccc2c(c1)CNC(CF)C2 (centres undefined),130,310000 nM,2400 nM,–
O=S(=O)(NCc1ccccc1)c1ccc2c(c1)CNC(CF)C2 (centres undefined),17,110000 nM,6500 nM,–
NS(=O)(=O)c1ccc2c(c1)CNC(CO)C2 (centres undefined),4100,–,–,–
CC1Cc2ccccc2CN1 (centres undefined),0.36,–,–,–

# Source: ChEMBL document CHEMBL1132375, “Synthesis and biochemical evaluation of 3-fluoromethyl-1,2,3, 4-tetrahydroisoquinolines as selective inhibitors of phenylethanolamine N-methyltransferase versus the alpha(2)-adrenoceptor” (J Med Chem, 1999)
